The values that follow come from ChEMBL document CHEMBL4513216, “Probing the Open Global Health Chemical Diversity Library for Multistage-Active Starting Points for Next-Generation Antimalarials” (ACS Infect Dis, 2020).

This series is described as follows: Toxicity liver stage against HepG2, at 10uM. Type of series: cell-based. The following applies: human, HepG2-A16-CD81EGFP cells; read-out: INHIBITION
The arrangement: test concentration 10 uM, cell line HepG2-A16-CD81EGFP. Summed up: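 Uninfected HepG2-A16-CD81EGFP cells, 3 × 10^3 per well, 1536-well, plated on prespotted compound at 10 μM final, parasite-free screening media added to match infected plates; puromycin 10 μM positive, DMSO 0.5% negative; run in parallel with 48 h PbLuc assay at 37 °C, 5% CO2; viability by CellTiter-Glo luminescence, normalized to controls.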
With `CC(=O)Nc1ccc2c(c1)nc1n2[C@@H](CNCc2ccccc2)COC1`, the cytotoxicity at 10 µM was -10.2%.
The figure for `COc1ccccc1-c1nnc([C@H]2CCN(C(=O)C3CC3)C2)o1` is 0.734%; for `Cc1ccc(-c2noc([C@@H]3Cc4nc[nH]c4CN3)n2)cc1` it is 0.676%.
In the case of `CCCNC(=O)Nc1ccc2c(c1)N(S(=O)(=O)CC)CC2` it was 1.97%; in that of `Cc1nnc(SCC(=O)Nc2csc3nc(=O)c(C)nn23)s1`, 10.8%.
In the case of `O=S1(=O)CCC(S(=O)(=O)c2cccc(S(=O)(=O)N3CCCC3)c2)C1` (stereo not drawn) it was 3.45%; in that of `CS(=O)(=O)N1CCC(C(=O)N2CCC(Cn3cccn3)CC2)CC1`, -10.2%; in that of `O=C(Nc1ccc(CC(=O)N2CCCC2)cc1)NC1CC1`, -2.16%.
With `COc1cc(NC(=O)NCc2cc(C)oc2C)cc(OC)c1`, the cytotoxicity at 10 µM worked out at 5.24%.
The figure for `O=C(NCC1(O)CCc2ccccc2C1)c1cccs1` (stereo not drawn) is 13.8%; for `COCc1cnc2n1CCN(S(=O)(=O)N(C)C)C2C` (stereo not drawn) it is 16.8%; for `CC(C)n1ccc(-c2cc(C(=O)NC3CC3)c3ccccn23)n1` it is -5.4%.
As to `CN(C)CCOCc1nnc2n1CCN(c1cnccn1)CC2`, the cytotoxicity at 10 µM was found to be 5.62%.
The figure for `CC(C)CN1C(=O)CO[C@@H]2CN(C(=O)[C@H]3CCCO3)C[C@H]21` is -5.12%; for `CN(C)c1ncnc2c1CCN(c1ccccc1)CC2` it is 13.4%.
In the case of `CN1CCCN(C(=O)c2nc3c(s2)CCCN3CC2CC2)CC1`, the cytotoxicity at 10 µM is 10%.
In the case of `Cn1cnc(S(=O)(=O)N2CCO[C@H]3[C@@H](OCC4CC4)CC[C@@H]32)c1` it was 7.74%; in that of `O=C(c1c2c(N3CCCC3)ncnc2n2ccccc12)N1CCOCC1`, 9.49%.
The figure for `CCCN1CCC2(Cc3ccccc3NC2=O)C1` (stereo not drawn) is 14.5%.
As to `CSc1ccc(-n2nnc(C(=O)O)c2-c2ccccn2)cc1`, the cytotoxicity at 10 µM was -3.01%.
Take `O=C1CC(c2ccc(Cl)c(Cl)c2)c2c(n3ccsc3nc2=O)N1` (stereo not drawn): the cytotoxicity at 10 µM was -0.839%.
In the case of `Cc1nn(-c2ccccc2)c2c1c(C(F)F)cc(=O)n2CC(=O)O` it was 7.73%.
With `COc1cc(CCC(=O)N2CCC(c3cnccn3)CC2)on1`, the cytotoxicity at 10 µM worked out at 3.1%.
With `Oc1ccc(C2Nc3ccccc3C3=NCCCN32)cc1` (stereo not drawn), the cytotoxicity at 10 µM is -39.1%.
For `O=C(N[C@@H]1CCC[C@@H](N2CCOCC2)[C@@H]1O)c1ncccn1`, the cytotoxicity at 10 µM was -25.9%.
The figure for `CCN(Cc1ccncc1)CC1(O)CCN(C(=O)c2cnn(C)c2)C1` (stereo not drawn) is -26.9%; for `Cn1ccc(C(=O)N2CCCC(c3cc(O)n(C)n3)C2)n1` (stereo not drawn) it is -13.7%; for `CCC(=O)N1CCC(Cc2ccccc2-c2ccccc2)(C(N)=O)C1` (stereo not drawn) it is -0.105%.
The figure for `CC(=O)N1CCC(Cc2cnc(-c3c(C)n[nH]c3C)cn2)C1` (stereo not drawn) is -1.88%.
In the case of `O=C(NCc1cccnc1)Nc1ccn(CC(F)F)n1` it was 1.68%; in that of `CCN(CC)C(=O)NC(C)c1ccc(Oc2cccnc2)c(F)c1` (stereo not drawn), 17.4%; in that of `Cc1cc(C)n(C2CN(CCC(=O)NCCc3ccccc3)C2)n1`, 11.8%.
`Cc1cscc1-c1nc(C2CCOC2)no1` (stereo not drawn): the cytotoxicity at 10 µM was found to be 8.4%.
For `CNS(=O)(=O)c1cccc(C(C)NCc2ccsc2)c1` (stereo not drawn), the cytotoxicity at 10 µM came to 2.45%.
In the case of `Cc1nc(CN2CCc3cnc(C(C)C)nc3C2)oc1C`, the cytotoxicity at 10 µM is 0.479%.
Take `CN(Cc1cccc(Cl)c1)C(=O)Cn1nc(-c2ccc(F)cc2)oc1=O`: the cytotoxicity at 10 µM is -19.9%.
In the case of `Cc1nn(CC(=O)Nc2ccc(F)cc2)c(N)c1C#N` it was 13.3%; in that of `Cc1cc(S(C)(=O)=O)c(C)c(S(=O)(=O)N2CCCCCC2)c1`, 14.1%.
Take `CC(C)OCCS(=O)(=O)c1nccn1-c1cccc(F)c1`: the cytotoxicity at 10 µM is -3.3%.
As for `NS(=O)(=O)CCN(CCc1cccc(F)c1)C1CCCC1`, the cytotoxicity at 10 µM was -6.08%.
`COCCN(CCOC)C(=O)c1cc(F)cc2[nH]cnc12`: the cytotoxicity at 10 µM is -8%.
In the case of `CC(C)N(CCCNC(=O)C1CCCN(C(N)=O)C1)S(C)(=O)=O` (stereo not drawn) it was -8.51%; in that of `O=C(Cn1ncc2ccccc21)Nc1ccnn1CC1CCOC1` (stereo not drawn), 3.03%; in that of `Cn1ncc2cnn(CC(O)COc3cccc4[nH]ccc34)c2c1=O` (stereo not drawn), 13.2%.
The figure for `N#Cc1ccccc1CN(CCO)Cc1ccsc1` is 18.4%; for `O=C(c1ncoc1-c1ccco1)N1CCCN(c2nccs2)CC1` it is 2.99%.
As for `CCNC(=O)COc1ccccc1N1CCCC(C)C1` (stereo not drawn), the cytotoxicity at 10 µM was determined as 8.06%.
Consider `CCOCc1ccccc1NC(=O)NC1CCN(c2ccccc2)C1` (stereo not drawn), for which the cytotoxicity at 10 µM was -6.31%.
Regarding `CCN(C(=O)CCn1cccn1)C1CC1`, the cytotoxicity at 10 µM is -6.16%.
In the case of `Cc1ccc(NC(C)C(=O)NCc2cccs2)cc1C` (stereo not drawn) it was -16.4%; in that of `CC(C)(C)NC(=O)C1CSCN1S(=O)(=O)c1cccc(F)c1` (stereo not drawn), -16.7%; in that of `CC(C)S(=O)(=O)NCC1CCCN(C(=O)c2ccc3c(c2)OCCO3)C1` (stereo not drawn), -35.2%.
In the case of `CCc1c(C)nn(CC(=O)NC(C(=O)O)c2c(C)n[nH]c2C)c1C` (stereo not drawn) it was 5.79%; in that of `CCC(Nc1cccc(OC)c1)C(=O)NCc1ccc2c(c1)OCO2` (stereo not drawn), -1.11%; in that of `COc1cccc(CC2CN(C3CCCCC3)CCO2)c1` (stereo not drawn), -11.9%.
In the case of `CC(=O)c1ccc(N2CCN(C(=O)c3cc(C(C)C)nn3C)CC2)cc1` it was 11%.
As to `CNc1nc(C(=O)N2CCC3(CCCN(CCOC)C3=O)C2)cs1` (stereo not drawn), the cytotoxicity at 10 µM is 7.55%.
In the case of `CCn1cc(-c2n[nH]c(=O)n2-c2ccc3c(c2)OCO3)c(C)n1` it was 2.25%; in that of `O=c1[nH]cnc2c1CCN(S(=O)(=O)c1ccc(Cl)cc1)C2`, -1.68%; in that of `CNc1cc(-c2ccccc2CN)c2cc[nH]c2n1`, -1.43%.
In the case of `CCn1ccnc1CN1CCCN(CC2CC2)C(C(C)C)C1` (stereo not drawn) it was 2.63%; in that of `OC1(CNCCN2CCc3ccccc32)CNCCOC1` (stereo not drawn), 10.7%; in that of `Cc1cc(C)c(-n2cccn2)c(CN2CCOCC(CN(C)C)C2)c1` (stereo not drawn), -8.83%.
On to `O=C1O[C@@H]2CN(Cc3cc4ccccc4s3)C[C@@H]2N1Cc1ccccn1`, for which the cytotoxicity at 10 µM was 10.2%.
In the case of `COc1ccc(CCNCc2ccco2)cc1OC`, the cytotoxicity at 10 µM is -0.0184%.
The figure for `CN(Cc1noc2c1CCCC2)C(=O)Nc1ccc2oc(=O)n(C)c2c1` is -2.36%; for `Cc1ccc(-c2ccnc(N3CCC4(CCO4)CC3)n2)c(C)n1` it is 2.05%; for `COc1ccc(CN2CCC3(CCCN(C)C3=O)C2)c(Cl)c1OC` (stereo not drawn) it is -1.24%.
With `CN1CCn2nc(-c3nc4ccccc4n3C)cc2C1`, the cytotoxicity at 10 µM was -6.99%.
`COCc1nc(CN2CC(C)(c3ccccc3)CCC2=O)no1` (stereo not drawn): the cytotoxicity at 10 µM was 4.85%.
As to `CCN1CCN(C(=O)COc2ccc(CN(C)S(C)(=O)=O)cc2)CC1`, the cytotoxicity at 10 µM amounted to 3.3%.
On to `CCc1c(C)nc(C)nc1N1CCC(NCCSc2nnnn2C)CC1`, for which the cytotoxicity at 10 µM is -15.9%.
For `CN(CCc1ccccn1)c1cc(N2CCCCC2)ncn1`, the cytotoxicity at 10 µM amounted to 3.61%.
The figure for `O=S(=O)(Cc1ccccc1F)NCCCN1CCCCC1` is 17.3%.
For the molecule `CCOc1ccccc1OC1CCN(Cc2ccn(C)c(=O)c2)CC1`, the cytotoxicity at 10 µM came to 3.91%.
`CC(C)C(NC(=O)NCCNc1cnccn1)c1cccs1` (stereo not drawn): the cytotoxicity at 10 µM was determined as 0.0264%.
The figure for `Cc1cc(C)n(CC2CN(CC(=O)Nc3c(C)n[nH]c3C)CCO2)n1` (stereo not drawn) is -9.86%; for `CN(Cc1nc(N)c2ccccc2n1)C1CCCN(c2cccnn2)C1` (stereo not drawn) it is -12.2%; for `CCc1nc2n(n1)CC(NCc1ncc(-c3ccccc3)o1)CC2` (stereo not drawn) it is -3.91%.
In the case of `O=C(c1cc(C2CC2)[nH]n1)N1CCN(Cc2ccsc2)CC1` it was -9.04%.
In the case of `Cc1ccc(S(=O)(=O)N2CCOc3ccccc32)cc1C(N)=O` it was 7.91%; in that of `Cc1nccn1C1CCCN(C(=O)COCC(F)(F)F)C1` (stereo not drawn), -12.1%.
As to `O=C(c1ccc(-n2ccnc2)nc1)N1CCCC(n2cccn2)C1` (stereo not drawn), the cytotoxicity at 10 µM is -5.13%.
For the molecule `Cc1nc(C2CCCN(C(=O)c3ccco3)C2)no1` (stereo not drawn), the cytotoxicity at 10 µM was 0.529%.
The figure for `c1ccc(-n2ccc(CN3CCCC3Cn3cccn3)n2)cc1` (stereo not drawn) is -2.48%; for `Cc1cc(C)n(CC2CN(Cc3nc(-c4ccco4)no3)CCO2)n1` (stereo not drawn) it is -6.58%; for `CCN(Cc1cccc2c1OCO2)C(=O)NC1CC1` it is -9.48%.
Take `Cc1ncc(CNCC2CCCN2c2cccnn2)s1` (stereo not drawn): the cytotoxicity at 10 µM was determined as 1.97%.
In the case of `O=C(Cc1ccc2c(c1)OCCO2)N1CCCC(n2cccn2)C1` (stereo not drawn) it was 7%; in that of `CO[C@H]1CN(C(=O)c2ccccn2)[C@@H]2CCCO[C@H]12`, 3.52%.
Take `Cn1cc(CN2CCCC23CCN(C(=O)c2ccncc2)CC3)cn1`: the cytotoxicity at 10 µM was -3.51%.
Take `Cn1ccnc1C(=O)N1CCC2(CCCN2CC2CC2)CC1`: the cytotoxicity at 10 µM worked out at 8.31%.
In the case of `CCOc1ncnc2c1CCN(Cc1cccs1)CC2` it was 10.2%; in that of `O=C(N1CCOCC1)[C@@]12CCO[C@@H]1CCN(Cc1ccccc1F)C2`, 2.99%.
On to `Cn1cc(CN2CCC3(CC2)CC(c2ccncc2)C(=O)N3)cn1` (stereo not drawn), for which the cytotoxicity at 10 µM amounted to 1.75%.
As to `CCc1cnc(N2CCc3ncnc(N4CCN(C)CC4)c3CC2)nc1`, the cytotoxicity at 10 µM was -1.13%.
In the case of `CC(C)N(C)Cc1nnc2n1CCCN(S(=O)(=O)C1CC1)C2`, the cytotoxicity at 10 µM is -0.48%.
The figure for `O=C1CCCC2=C1C(c1ccco1)C1C(=O)NN=C1N2` (stereo not drawn) is 2.1%.
